# Entries after “also recorded” stand apart in the source; their conditions may differ. Where two headings read alike, the source gives them in different places.
# Key:
# [1] = target: Skp2-Cks1 interaction (Homo sapiens, UniProt P61024+Q13309); assay: AlphaScreen assay for Skp2-Cks1 interaction; type: binding
# [2] = target: SCF^Skp2 (E3) ubiquitination of p27 (Homo sapiens, UniProt Q13309); assay: In vitro p27 ubiquitination assay; type: biochemical
# Outline: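 Mouse p27 translated in rabbit reticulocyte lysate with [35S]-methionine and phosphorylated by recombinant CDK2–cyclin E. It was then mixed with 100 nM E1, 200 nM His-Cdc34, 100 nM SCFSkp2, 50 nM Cks1, 10 μM ubiquitin, 10 μM methylated ubiquitin, ATP regeneration system, 1 μM ubiquitin aldehyde and 1 μM MG132. Run 30 min, 30 °C; products read by SDS-PAGE/phosphorimager. Test compound 40 μM.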
# [3] = test system: mink lung epithelial cell line stably expressing GFP-p27; assay: GFP-p27 stabilization in mink lung epithelial cell line; type: cell-based; conditions: for endogenous p27 level: mink lung epithelial cell line; for stabilization of GFP-p27: mink lung epithelial cell line stably expressing GFP-p27
# [4] = test system: p210^bcr-abl; conditions: read-out: IC50 against p210^bcr-abl in vitro; cited from earlier work
# [5] = test system: K562 leukemia cell lines; conditions: read-out: GI50 against K562 leukemia cell lines; cited from earlier work
# [6] = target: Cks1 (Homo sapiens) (UniProt P61024); conditions: cited from earlier work
# Sequence of Cks1 (Homo sapiens) (P61024 2-79): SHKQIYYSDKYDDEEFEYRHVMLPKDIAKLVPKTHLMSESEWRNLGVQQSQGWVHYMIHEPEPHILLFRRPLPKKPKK
# [7] = target: Cks1 (Homo sapiens) (UniProt P61024); assay: ITC; conditions: cited from earlier work
# [8] = read-out: Inhibition of Skp2-Cks1 IC50, AlphaScreen, GST-Skp2/Skp1 20 nM, Cks1 200 nM
# [9] = read-out: p27 Ub IC50, in vitro p27 ubiquitination
# Sequence of Skp2 (Q13309 whole entry): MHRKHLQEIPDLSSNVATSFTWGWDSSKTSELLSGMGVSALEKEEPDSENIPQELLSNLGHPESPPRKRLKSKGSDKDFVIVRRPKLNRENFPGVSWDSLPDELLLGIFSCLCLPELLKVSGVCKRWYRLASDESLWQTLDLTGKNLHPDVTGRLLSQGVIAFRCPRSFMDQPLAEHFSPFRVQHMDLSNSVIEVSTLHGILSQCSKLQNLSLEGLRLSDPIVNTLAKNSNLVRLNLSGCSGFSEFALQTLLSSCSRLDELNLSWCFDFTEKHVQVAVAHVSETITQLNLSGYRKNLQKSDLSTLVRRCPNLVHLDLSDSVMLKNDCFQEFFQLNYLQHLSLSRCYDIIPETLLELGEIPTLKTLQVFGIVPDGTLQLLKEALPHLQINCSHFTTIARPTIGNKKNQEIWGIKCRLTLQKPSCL
Compound,effect on Skp2-Cks1 interaction (in words) ([1]; AlphaScreen),effect on p27 ubiquitination in vitro (in words) [2],"IC50 [1, 8] [µM]","IC50 [2, 9] [µM]",also measured
"O=C1C=CC(=O)C=C1 [BQ, 1,4-benzoquinone, reference compound]",no effect,no effect,–,–,IC50 [1]: 626 ± 65.7 µM; IC50 [2]: > 300 µM
O=C(OCC12CC3CC(CC(C3)C1)C2)c1ccc(NCc2cc(O)ccc2O)cc1 [Compound 857],blocked the Skp2-Cks1 interaction at low μM concentrations,–,36 ± 6.2,~30,effect on p27 ubiquitination in vitro (in words) ([2]; listed as NSC689857): impeded p27 polyubiquitination in a dose-dependent manner; also recorded: inhibited p27 ubiquitination in vitro; endogenous p27 level [3]: increases only marginally; stabilization of GFP-p27 [3]: dose-dependent stabilization; IC50 [4]: 12.6 µM; GI50 [5]: 12.8 µM
CCCCC(=O)c1ccc(OC)c(C)c1 [Compound A857],–,–,1090 ± 189,> 300,–
CCCCC(=O)c1ccc(OC)c(C)c1 [Compound E857],–,–,8310 ± 1460,> 300,–
CCCCC(=O)c1ccc(OC)c(C)c1 [Compound Q857],blocked the Skp2-Cks1 interaction at low μM concentrations,inhibited p27 ubiquitination in vitro,71 ± 4.4,~15,–
"Cc1cc(O)ccc1O [MHQ, methylhydroquinone, reference compound]",no effect,no effect,–,–,IC50 [1]: 434 ± 39.5 µM; IC50 [2]: > 300 µM
COC(=O)c1ccc(CCc2cc(O)ccc2O)cc1 [NSC681152],blocked the Skp2-Cks1 interaction at low μM concentrations,impeded p27 polyubiquitination in a dose-dependent manner; also recorded: inhibited p27 ubiquitination in vitro,75.6 ± 6.8,~80,endogenous p27 level [3]: increases only marginally; stabilization of GFP-p27 [3]: dose-dependent stabilization; IC50 [4]: 2.64 µM; GI50 [5]: 18.5 µM
Skp2 (from UniProt Q13309),–,–,–,–,Kd [6]: 140 nM; Kd [7]: 14 nM

# Reference: paper PMC4168015 (Journal of biomolecular screening, 2013)
